# STEP inh – STEP (human) phosphatase inhibition; P54829; recombinant STEP, OMFP fluorogenic substrate, fluorescence; inhibition, % at 20 µM; actives 0.25% (n = 360,000); AID 588621;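 active means inhibition at 20 µM, scaled per plate between control wells, above about 37%, limit read from the data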
#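 Measure: Control-normalized % inhibition with plate pattern correction | Test system: STEP phosphatase, cell-free reaction | Medium: pH 6.0 Bis-Tris with DTT and Tween 20 | Technique: Fluorescence, 480/540 nm | Times: Reaction 20 min, ambient temperature | Doses: Single compound dose of 20 µM, 1% DMSO final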
# LMPTP block – LMPTP (human) inhibition; recombinant LMPTP-A, OMFP fluorogenic substrate, fluorescence intensity; inhibition, % at 20 µM; actives 0.22% (n = 360,000); AID 651560;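 active means compounds that cut the enzyme signal by at least half of the control window in the single-dose screen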
# Target sequence (P24666 whole entry, looked up): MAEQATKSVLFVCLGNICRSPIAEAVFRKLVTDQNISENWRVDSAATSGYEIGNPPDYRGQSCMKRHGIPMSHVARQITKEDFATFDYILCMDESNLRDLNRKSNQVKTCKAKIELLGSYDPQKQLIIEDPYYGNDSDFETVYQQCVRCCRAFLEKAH
#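 Assay system: LMPTP-A phosphatase enzyme | Input: 0.625 nM enzyme | Also added: Fluorogenic phosphatase substrate OMFP at 400 µM final | Compound dosing: One test concentration per compound, 20 µM, with 3% DMSO overall | Schedule: 50 min enzyme reaction at room temperature, protected from light | Signal: Fluorescence intensity | Benchmarks: no-enzyme and uninhibited controls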
# Scp-1 inhibitor – blocks human Scp-1 phosphatase activity; Recombinant Scp1, phosphopeptide, malachite green phosphate absorbance; inhibition, % at 20 µM; actives 0.88% (n = 340,000);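 active means inhibition above about 50% at 20 µM, limit read from the data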
# Target sequence (Q9GZU7 76-261 limits assumed): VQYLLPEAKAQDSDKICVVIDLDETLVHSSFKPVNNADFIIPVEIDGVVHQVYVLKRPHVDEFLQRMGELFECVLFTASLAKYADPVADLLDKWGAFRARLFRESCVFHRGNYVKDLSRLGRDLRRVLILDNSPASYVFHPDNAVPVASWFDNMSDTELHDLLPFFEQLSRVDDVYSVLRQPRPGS
#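 Material: truncated SCP-1 phosphatase (76-261aa) / Buffer or medium: 50 mM Tris acetate pH 5.5, 0.005% Tween-20, 10 mM MgCl2 / Compound dosing: one concentration, 20 µM, with 1.0% DMSO / Incubation: 45 min room-temperature reaction, 5 min colour, 30 min stabiliser / Detection: colorimetric free-phosphate detection, absorbance 630 nm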
# Casp6 inh – inhibitors of human caspase-6. P55212. purified caspase-6, Z-VEID-R110 cleavage fluorescence. inhibition, % at 12.5 µM. actives 0.53% (n = 350,000);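 active means mean inhibition across replicates at least about 35%, with every replicate also reaching that limit, limit read from the data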
# DNMT1 block – DNMT1 (human) enzyme inhibition; DNMT1 molecular beacon, Hinp1I cleavage, fluorescence; inhibition (reported as % activation of signal), % at 10 µM; actives 0.83% (n = 360,000); AID 588458; in the data active means inhibition above about 50%
# SUMO1-SIM PPI – SUMO1-SIM interaction modulation. P63165. SUMO1 binding to a labelled peptide, TR-FRET, 1 h. inhibition, % at 20 µM. actives 0.33% (n = 360,000). AID 602429; in the data active means inhibition above about 37%
# Target sequence (P63165 whole entry, looked up): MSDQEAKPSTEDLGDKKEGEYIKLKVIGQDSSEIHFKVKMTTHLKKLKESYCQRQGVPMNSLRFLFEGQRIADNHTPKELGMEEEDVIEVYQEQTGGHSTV
# Numbers stand for hits; n = inactive; x = no result given. This is a sample that favours compounds with a hit; in the whole collection about 1.7% have one here.
SMILES,STEP inh,LMPTP block,Scp-1 inhibitor,Casp6 inh,DNMT1 block,SUMO1-SIM PPI
Cc1ccccc1C1=C/C(=C(\SS/C(C(=O)c2ccc(OCC(=O)O)c(Cl)c2Cl)=C2\C=C(c3ccccc3C)SS2)C(=O)c2ccc(OCC(=O)O)c(Cl)c2Cl)SS1,n,73.1,n,46.0,n,115.8
Cc1ccc(-n2c(=O)[nH]c3c(C(N)=O)nc(C(C)C)nc32)cc1,n,n,n,n,n,n
Cc1ccc(C(=O)N/N=C/c2ccc([N+](=O)[O-])s2)cc1,n,n,104,x,n,n
O=C(COC(=O)CCCOc1ccc(Cl)cc1Cl)Nc1cccc(Cl)c1,n,n,n,x,n,n
COc1nc(Nc2nc3ccccc3c(=O)[nH]2)nc2ccc(C)cc12,n,n,n,n,n,47
CCCNC1=C(N(C(C)=O)c2cccc(F)c2)C(=O)c2ccccc2C1=O,n,n,n,80,n,n
CCCC1=NN2C(=N)/C(=C\c3cc(C)n(-c4cccc(C)c4)c3C)C(=O)N=C2S1,n,n,n,n,55.5,n
COc1ccc(NC(=O)C(=O)N/N=C\c2ccc(CNC(=O)C(=O)Nc3ccc(C)c(C)c3)o2)c(OC)c1,x,x,68,x,x,x
O=C(NN=C1CCCC1)c1n[nH]c2c1CCC2,n,n,n,59,n,n
COc1ccc(CC(C)NS(=O)(=O)c2ccc3c(c2)CCN3S(C)(=O)=O)cc1OC (stereo unspecified),n,n,n,n,n,n
CCOC(=O)C1CCCN(Cc2c(C(=O)N3CCOCC3)nc3ccccn23)C1 (stereo unspecified),n,n,n,n,n,n
COc1ccccc1CNC(=O)C1CCN(S(=O)(=O)c2ccc3nc4c(c(C(=O)O)c3c2)CCCC4)CC1,n,n,n,50,n,n
C/C(CC(=O)NCc1ccco1)=N\NC(=O)CC#N,n,n,n,n,n,n
CCc1nc2ccc(C(=O)N3CCN(C(=O)c4ccco4)CC3)cn2c1N(C)C(=O)COc1ccccc1,n,n,x,n,n,n
CC1Cc2cc(/C(O)=C3/C(=O)C(=O)N(CC4CCCO4)C3c3ccco3)ccc2O1 (stereo unspecified),n,n,n,x,50,n
Cc1c(C(=O)OCC(=O)N(CC(C)C)c2c(N)n(Cc3ccccc3)c(=O)[nH]c2=O)oc2ccccc12,n,n,n,46.0,n,n
O=C(CN1C(=O)S/C(=C\C=C\c2ccccc2)C1=O)Nc1ccc(C(=O)O)cc1,n,n,n,44.0,n,n
OC1CCCN(CC(O)COC(c2ccccc2)c2ccccc2)C1 (stereo unspecified),n,n,n,n,n,n
N#Cc1c(N2CCCC2)nc(N)c2c(N)nc(N3CCCC3)cc12,60,n,n,x,118,48
C[C@H](CO)N1C[C@H](C)[C@@H](CN(C)C)Oc2ccc(NC(=O)Cc3ccccc3)cc2CC1=O,x,x,x,n,x,x
COc1cc2c(c3c1c(=O)c1cccc(F)c1n3C)C=CC(C)(C)O2,x,x,x,n,x,x
C[C@H](c1ccccc1)N1C[C@@H](COCc2ccccc2)Oc2cc(N3CCC[C@@H]3CO)ccc2S1(=O)=O,x,n,x,n,x,n
O=C(CCCCCNC(=O)c1ccccc1)N/N=C/c1ccccc1O,n,n,n,x,n,n
C=CCNC(=O)COc1ccccc1C#N,n,n,n,52,n,n
C[C@H]1CN([C@@H](C)CO)C(=O)c2cccc(NS(=O)(=O)c3ccc(F)cc3)c2O[C@@H]1CN(C)CC1CCCCC1,x,x,x,n,x,x
SMILES,STEP inh,LMPTP block,Scp-1 inhibitor,Casp6 inh,DNMT1 block,SUMO1-SIM PPI
Cc1cccc(-c2c3c(nc4c2c(=O)n(C)c(=O)n4C)-c2ccccc2C3O)c1 (stereo unspecified),n,n,n,n,n,n
Cc1cc(C)c(C(=O)C(C)OC(=O)C2=COCCO2)cc1C (stereo unspecified),n,n,n,58,n,n
Cc1cc(N2CCN(C(=O)Nc3ccccc3C#N)CC2)c2ccccc2n1,n,51.1,n,n,n,n
C/C(=N\NC(=O)CSCc1ccc(Cl)cc1)c1ccc2c(c1)OCCO2,n,n,n,x,n,n
CN(C1=C(NC(=O)c2ccccc2)C(=O)c2ccccc2C1=O)C1CCS(=O)(=O)C1 (stereo unspecified),n,n,x,77.5,n,n
CCc1ccc(NC(=O)C2CCN(S(=O)(=O)c3c(C)noc3C)CC2)cc1,n,n,n,n,n,n
